In the array DNA melting data of Ke et al. (doi:10.1101/2024.01.08.574731):

Experiments:
[1] = folding enthalpy; higher = less favourable; fluorescence melt of hairpins on a sequencing array, two-state fit; details: sodium 0.088 M
How it was run: (§1)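 With Cy3 and quencher oligos annealed, library hairpins on a sequenced MiSeq flow cell were imaged for Cy3 fluorescence in 50 mM Na-HEPES pH 8.0, 25 mM NaCl, in 2.5 °C steps up to 60 °C. Melting temperature and folding enthalpy were derived from bootstrapped two-state fits of signals normalised to pre-quench Cy3 and to control constructs. Four replicates were combined by inverse variance, with fitted temperatures raised by 9.35 °C to match UV melts.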

[2] = melting temperature; fluorescence melt of hairpins on a sequencing array, two-state fit, raised by 9.35 °C to match UV melts; details: sodium 0.088 M
How it was run: as §1

Sequence	folding enthalpy [1] [kcal/mol]	Tm [2] [°C]
GATCGGCTACCCGATC ((((((....))))))	-41	54.9
GCAGACGGAAACGTCCAC (..((((....))))..)	-9.46	32.1
GCGACTTTCGC ((((...))))	-21.8	49
TGCAGGAAACTGCA (((((....)))))	-19.6	51.8
GGTGGTGGAAACGCTACC (((.(.(....).).)))	-28.1	40.4
GTGCCGGGAAACCGACAC (((.(((....))).)))	-33.5	52.9
GCCTGCGAAAGCACGGC ((((((....))).)))	-29.7	63.2
GTACCAGGAAACTAGTAC ((((.((....)).))))	-15.3	28.7
GATCCCCAGTGGGATC ((((((....))))))	-43.5	59.1
GCTCCGCGAAAGCTGAGC ((((.((....)).))))	-32.3	61.1
GGTTATGGAAACATAATC (.(((((....))))).)	-31.2	36
GGCGTCGAAAGACTTGCC ((((((....)))..)))	-24.6	48.9
GTCGGGCGAAAGCCGAC (((.(((....))))))	-23	68.6
GTCGACGGAAACGTTGGC (.(.(((....))).).)	-24.6	46.2
GTGGTCGAAAGACCTCAC ((((((....)))..)))	-10.7	38
GAGGATGGAAACATCCCC (.(((((....))))).)	-11.5	42.8
GCTATTCGAAAGAAGAGC (((.(((....))).)))	-39.9	51.1
GCATTAGGAAACTGATGC ((((.((....)).))))	-36.7	45.4
GATCTGCATTCAGATC ((((((....))))))	-39.6	48.9
GGTGAACGAAAGTTTACC (((.(((....))).)))	-45.2	51.8
GTAGACGGAAACGTTTAC (((.(((....))).)))	-33.2	41.5
GATCTATCCTAGATC ((((((...))))))	-30.6	41.1
GGGTAAGGAAACCTACCC (((((.(....).)))))	-30.6	42.9
GCAAAGCGAAAGCTTGC (((.(((....))))))	-23.8	64.5

Sequence	folding enthalpy [1] [kcal/mol]	Tm [2] [°C]
GCCTAGCGAAAGCTTTGC ((..(((....)))..))	-12	33.4
GACTGCCGAAAGGCGTC (((.(((....))))))	-13.8	53.8
GCCGTTGGAAACAGCGGC ((((.((....)).))))	-39.8	60.3
CGGATGAAAATCCG (((((....)))))	-25.5	56
GCGAATCCTCGC ((((....))))	-24.5	46.3
GTTGCACGAAAGTGTAAC (((.(((....))).)))	-29.8	55.5
GATCGTCCATACGATC ((((((....))))))	-41.8	54.8
GCGTCAGGAAACTGACAC (.(((((....))))).)	-13.1	43.3
GATCCACACTGGATC ((((((...))))))	-33.2	50.7
CTCGTGAAAACGAG (((((....)))))	-21.4	53.5
GCGGCGCCCCGC ((((....))))	-16.4	52.7
GATCAGTCTCCTGATC ((((((....))))))	-39.1	49.4
GCGATTCGAAAGAACCGC (((.(((....))).)))	-38.6	53.1
GATCGGTAAGCCGATC ((((((....))))))	-49.4	58.9
GGGGCAGGAAACCACCCC ((((..(....)..))))	-28.6	36.6
GGCATCGAAAGATGGCC ((((((....))).)))	-20.1	58.4
GTTAGCGAAAGCTACAAC ((((((....)))..)))	-8.63	30.4
GTGTCGCGAAAGCGCAC (((.(((....))))))	-18.8	56.6
GATCAGACCGCTGATC ((((((....))))))	-28.5	47.8
GAGGTCGGAAACGGCCTC ((((.((....)).))))	-41.8	62.3
CGCGGACGGAAACGTGCG (((..(((....))))))	-36.2	50
GGTTCAGGAAACTGAATC (.(((((....))))).)	-30.1	44.2
GCGGGGCGAAAGCTCGGC ((.(.((....)).).))	-16.4	56.3
GGGATCGAAAGATTCCC ((((((....))).)))	-25	51

Sequence	folding enthalpy [1] [kcal/mol]	Tm [2] [°C]
GGTGGCGAAAGCCAAACC ((((((....)))..)))	-14.2	47.2
GTCCGGCGAAAGCCGAC (((.(((....))))))	-9.75	49.1
GGGTTTACGAAAGTACCC (((..(((....))))))	-24.2	41.2
GATCGAGCCGTCGATC ((((((....))))))	-34.8	54.4
GCTTTGCGAAAGCGATGC ((.(.((....)).).))	-19.2	46.5
GCGGAGCGAAAGCCCAGC ((.(.((....)).).))	-12.1	42.5
GTCTCTTCGAAAGAAGAC (((..(((....))))))	-9.3	32
GATCTTATCGAAGATC ((((((....))))))	-20.8	38.7
GCCGACGAAAGTCCCGGC ((((((....)))..)))	-20.9	49.6
GTGGGCGAAAGCCACCAC ((((((....)))..)))	-12.7	47.2
GAAGGAGAAATCCTTC ((((((....))))))	-26.8	46.3
GCCTGCGAAAGCACCGGC ((((((....)))..)))	-18.5	46.6
GTTTTGGGAAACCAAAGC (.(((((....))))).)	-29.8	41
GGCTCCGAAAGGATGGCC ((((((....)))..)))	-30.9	52.3
GCAATGCGAAAGCATGGC ((.((((....)))).))	-34	65.2
GCTTGTCCGAAAGGAAGC (((..(((....))))))	-17.7	36.1
GCTGACGAAAGTCAAGC ((((((....))).)))	-28.8	56.3
GCGTAGCGAAAGCTGTGC ((..(((....)))..))	-10	46.1
GAACGGGGAAACCCATTC (((.(((....))).)))	-19	33.2
GCGAGGGGAAACCCCCGC (((.(((....))).)))	-27.5	59.6
GATCGTAATGACGATC ((((((....))))))	-34.3	52.8
GATCACGTTCGTGATC ((((((....))))))	-39.4	62.6
GGATCGCCGAAAGGCTCC (((..(((....))))))	-11	30.4
GCTATGCGAAAGCAGTGC ((..(((....)))..))	-19.1	46.9

Sequence	folding enthalpy [1] [kcal/mol]	Tm [2] [°C]
GCCCTGCGAAAGCAGTGC ((.((((....)))).))	-17.3	58.5
GATTGAGGAAACTCAGTC ((.((((....)))).))	-26.8	36.6
GATCGAACCTTCGATC ((((((....))))))	-40.7	53.5
GCAAGGCGAAAGCTTGGC ((.(.((....)).).))	-17.9	44
GGATTAGGAAACTGATCC ((((.((....)).))))	-33.7	41.8
GCGGTTACCCGC ((((....))))	-28.4	56.7
TCGGAGAAATCCGA (((((....)))))	-16.8	47.3
GAACAAGGAAACTTGCTC ((.((((....)))).))	-19.4	29.4
GATCTCCGGGGAGATC ((((((....))))))	-43.9	55.7
GAGAAAGCGAAAGCTCTC (((..(((....))))))	-14.6	40.2
GGTTTTCGAAAGAAACC (((.(((....))))))	-23.1	44.8
GGGCTTCGAAAGAATCCC (((.(((....))).)))	-33	46.4
GTACAGACGAAAGTCTAC (((..(((....))))))	-11.5	29.8
GGGACCGAAAGGTTTCCC ((((((....)))..)))	-18.6	42.5
GATCTGTGCCCAGATC ((((((....))))))	-30.6	49
GTATGCGAAAGCATATAC ((((((....)))..)))	-11	42.2
GCTCTGCGAAAGCGGCGC ((.(.((....)).).))	-17.2	50.5
GGAAGCGAAAGCTTCTCC ((((((....)))..)))	-9.47	53.3
GGGCGATCGAAAGATCCC (((..(((....))))))	-17.1	48.6
GTCACCGAAAGGTCAGAC ((((((....)))..)))	-14.5	32.2
GGCGACTCGAAAGAGGCC (((..(((....))))))	-16.9	49.7
